STAT3 inh – STAT3 signaling inhibition; U3A cells, IL-6 STAT3-luciferase reporter, luminescence; host cell line lacks STAT1; actives 0.89% (n = 190,000); inhibition, % at 5.5 µM;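 active = inhibition above the mean inhibition across all screened compounds plus 3 SD, cut at about 44% in these data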;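 note: 0% = DMSO only wells and 100% = 100 µM nifuroxazide control wells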
HSV augment – HSV replication enhancement; AID 1956; maximum fold increase; HSV replication augmentation in cells, fold increase; actives 0.005% (n = 220,000); in the data active = maximum fold increase above about 1.5; tested in PC3 cells
KCC2 mod – modulators of human KCC2 chloride dependent transport; Q9H2X9; KCC2 cells, thallium flux FluoZin-2 fluorescence; B-score of Tl+ flux slope (higher = more flux/activation; lower = inhibition) at 10 µM; actives 2.2% (n = 190,000);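 active = thallium flux slope and its plate-corrected score both differing from the plate sample mean at a set confidence after two filtering rounds, in either direction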;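 note: slope of fluorescence scaled to starting intensity during 10 to 20 s after thallium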
STAT1 act-1 – STAT1 signaling activation; activation (% of control), % at 5.5 µM; actives 2.6% (n = 200,000); NIH 3T3 STAT1-luciferase reporter, IFN-gamma, luminescence; 100% = IFN-gamma alone, no compound;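 active = activation above the screen-wide mean activation plus 3 SD, cut at about 130% in these data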;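 note: raw ratio to IFN-gamma control signal so 100% means no change and 0% no light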
STAT1 blocker – reduces IFN-gamma driven STAT1 reporter signal | AID 920 | NIH 3T3 STAT1-luciferase reporter, luminescence | inhibition, % at 5.5 µM | actives 0.35% (n = 200,000);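 active = inhibition above a set limit, the mean inhibition across all tested compounds plus 3 SD, cut at about 34% in these data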;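 note: 0% = IFN-gamma with DMSO and 100% = IFN-gamma with 300 µM nifuroxazide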
STAT3 act-1 – increases IL-6 driven STAT3 reporter signal; U3A cells, IL-6 STAT3-luciferase reporter, luminescence; 100% = signal with IL-6 EC80 alone; activation (% of control), % at 5.6 µM; actives 0.91% (n = 190,000); AID 871;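 active = activation above the screen-wide mean of compound activation plus 3 SD, cut at about 130% in these data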;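 note: 0% = background luminescence of wells with medium and substrate only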
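Test system: Human STAT1-deficient U3A cells with stable STAT3-luciferase reporter | Also added: Interleukin-6, 33 ng/mL | Timing: Compound pre-incubation 1 h before IL-6, then 6 h stimulation at 37 °C | Technique: Luciferase reporter luminescence | Read-out: Percent of IL-6-only median luminescence | Benchmarks: IL-6-only wells as 100% reference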
STAT3 act-2 – confirmation of STAT3 signaling activators; shares compounds with STAT3 act-1; U3A STAT3-luciferase reporter, IL-6 potentiation, luminescence; U3A cells lack STAT1; 100 means same as IL-6 alone; potentiation (% of control), % at 5.7 µM; actives 64% (n = 1,200);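 active = percent activation of the STAT3 luciferase reporter above a set limit taken from the earlier primary screen, cut at about 130% in these data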;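 note: 0% = background signal of medium plus substrate and 100% = median of IL-6 with DMSO wells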
NFkB act 2 – counter-screen for STAT3 activators: NF-kappaB activation. shares compounds with STAT3 act-1. human cells, NF-kappaB reporter activation. activation (% of control), % at 5.7 µM. actives 11% (n = 1,200); in the data active = activation above about 120%;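 note: reporter induced by TNF-alpha stimulation; 100% = median of stimulated DMSO wells and 0% = no signal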
STAT1 act-2 – counter-screen for STAT3 activators: STAT1 activation. shares compounds with STAT3 act-1. NIH 3T3 STAT1-luciferase reporter, IFN-gamma, luminescence. activation (% of control), % at 5.7 µM. actives 13% (n = 1,200). AID 1318;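 active = activation above the solvent-only control well mean plus 3 SD, set per screening run, cut at about 120% in these data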;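 note: 100% = IFN-gamma with DMSO median signal so 100% means no change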
Active calls of the source: *; i = inactive; nt = no result shown. Only some compounds are listed: those with a hit (about 5.5% of all), similar ones and a draw of the others.

SMILES	STAT3 inh	HSV augment	KCC2 mod	STAT1 act-1	STAT1 blocker	STAT3 act-1	STAT3 act-2	NFkB act 2	STAT1 act-2
COc1cc(NC(=O)c2ccc(Cl)cc2)c(OC)cc1Cl	-47	i	-0.72	100	0	149*	131	102	104
CCOC(=O)CSc1nc(-c2ccccc2)nc2c1oc1ccccc12	-37	i	0.8	93	8	137*	134*	111	94
CNC(=O)CSc1nc2c([nH]c3ccccc32)c(=O)n1CCOC	-52	i	0.74	87	14	141*	150*	98	91
Cc1ccc(CNCC(=O)Nc2ccc(N3CCOCC3)cc2)cc1	nt	i	0.53	nt	nt	nt	nt	nt	nt
CC(Sc1c[nH]c2ccccc12)C(=O)O (stereo unspecified)	-48	nt	-0.0052	103	-3	147*	115	99	101
COc1ccc(/C=N/NC(=O)CN2CCN(Cc3ccccc3)CC2)cc1Br	nt	i	-0.82	nt	nt	nt	nt	nt	nt
Oc1ccc(Br)cc1-c1cc(-c2ccco2)[nH]n1	-35	i	-0.95	101	-1	136*	128	107	116
O=C(O)c1ccc(N/N=C/c2ccc(OC(=O)c3ccccc3Cl)cc2)cc1	32	i	-1	90	11	75	nt	nt	nt
Cc1ccc(-c2nc3ccccc3n3nnnc23)cc1	-84	i	0.035	101	-5	174*	185*	131*	148*
Cc1cccc(NC(=O)c2c(O)c3cccc4c3n(c2=O)CCC4)n1	-4	i	0.23	96	4	107	nt	nt	nt
Cc1nc(/N=C(\N)NC(=O)c2ccccc2)nc2ccccc12	-78	i	-2.8	102	-2	177*	168*	121*	116
COc1cc(OC)cc(C(=O)Oc2ccc(/C=N/Nc3nc4ccccc4s3)cc2OC)c1	-51	i	1.2	121	-23	148*	151*	97	155*
COc1ccc(NC(=O)Cc2ccc(Cl)c(Cl)c2)cn1	8	i	-0.014	106	-8	100	nt	nt	nt
O=C1NC(c2cccs2)Nc2sc3c(c21)CCCC3 (stereo unspecified)	-48	i	0.35	101	-1	143*	139*	125*	119
O=C(NC(=S)N(Cc1ccccc1)Cc1ccccc1)C1CCCCC1	10	i	2	78	24	98	nt	nt	nt
Cn1ncc(Cl)c1C(=O)N1CCc2ccccc21	-63	i	-0.032	98	2	155*	140*	105	97
O=C(N/N=C/c1ccc(OCC(=O)N2CCCCC2)cc1)c1ccccc1O	-39	i	-0.44	91	10	141*	146*	104	114
S=C(N/N=C1\CCc2ccccc21)NC1CCCCC1	-42	i	3.3	118	-20	137*	164*	135*	122*
CC(C)CN(C(=O)COC(=O)CCc1c[nH]c2ccccc12)C1CCS(=O)(=O)C1 (stereo unspecified)	-10	i	-0.72	99	1	113	nt	nt	nt
Cc1cccc(N/N=C/c2ccccc2O)c1	-24	i	1.1	90	11	120	nt	nt	nt
O=C(Nc1cccn2ncnc12)c1ccc(Cl)cc1	29	i	0.079	106	-7	81	nt	nt	nt
O=C(CCc1nnc(Cc2ccc3c(c2)OCO3)o1)NCc1nc2ccccc2s1	-49	i	-0.042	111	-12	149*	142*	105	93
Cn1c(=O)oc2cc(S(=O)(=O)N3CCCC(C(=O)Nc4ccccn4)C3)ccc21 (stereo unspecified)	13	i	0.89	94	7	93	nt	nt	nt
O=C(CN1CCC(NC(=O)c2ccco2)CC1)Nc1ccccc1[N+](=O)[O-]	-40	i	-0.14	92	6	138*	144*	104	92
CCOC(=O)c1cnn(-c2cc(C)c3ccccc3n2)c1N	-75	i	nt	98	2	170*	173*	117	107
SMILES	STAT3 inh	HSV augment	KCC2 mod	STAT1 act-1	STAT1 blocker	STAT3 act-1	STAT3 act-2	NFkB act 2	STAT1 act-2
COc1ccccc1N(C(C)=O)c1nc(C)cc(C)c1C#N	-75	i	0.084	89	12	165*	152*	101	100
O=C(Nc1cccc2ccccc12)c1ccc([N+](=O)[O-])s1	31	i	0.37	91	9	76	nt	nt	nt
COc1ccc(-n2c(-c3ccccc3)c[n+]3c2CCC3)cc1	nt	i	-0.1	nt	nt	nt	nt	nt	nt
CN(C)c1nc(OCCNC(=O)COc2ccc(Cl)cc2Cl)nc(N(C)C)n1	-49	i	-1.9	96	4	146*	127	98	91
NC(=O)C1CNc2ccccc2O1 (stereo unspecified)	-67	i	0.36	102	-3	156*	148*	105	100
O=[N+]([O-])c1ccc2c(c1)N([O-])C1(CCCCC1)[N+]2=O	nt	i	0.46	nt	nt	nt	nt	nt	nt
CCOC(=O)c1c(C)oc2c1cc(O)c1ccccc12	-48	i	0.52	100	0	145*	152*	101	97
Cc1ccc2ncccc2c1NC(=S)NC(=O)c1ccccc1	-35	i	0.27	85	15	137*	146*	110	100
Clc1ccc2c(NCc3ccccn3)ncnc2c1	-47	i	1.4	101	-1	140*	137*	108	118
Cc1ccc(C(=O)N2CCN3C(=O)c4ccccc4C23c2ccc(Cl)cc2)cc1 (stereo unspecified)	i	i	-0.26	82	22	559*	487*	126*	77
COc1ccc(C(=O)C2CCCN(C(=O)c3noc4c3CCCC4)C2)cc1F (stereo unspecified)	4	i	-0.016	95	4	101	nt	nt	nt
CCN(CC)S(=O)(=O)c1ccc(NC(=S)NC(=O)CC(C)C)cc1	-8	i	0.011	100	0	105	nt	nt	nt
CC(C)(C)c1ccc(C(=O)Nc2ccc(NC(=O)c3ccco3)cc2)cc1	6	i	-0.12	103	-3	98	nt	nt	nt
O=C(O)CSc1c[nH]c2ccccc12	-49	i	-1.1	92	9	151*	121	104	96
CCCCCCOc1ccc(C(=O)O)cc1	nt	i	0.5	nt	nt	nt	nt	nt	nt
